Statin myotox sup: suppressors of statin myotoxicity in C2C12 myotubes, primary screen, cell-based, single point, plate reader | rescue of ATP level, % at 7.49 µM | AID 602340, 2012 | 330,000 tested, 0.78% active | C2C12 myotubes + simvastatin, ATP luminescence, 48 h; scaled: DMSO 0, geranylgeraniol control 100;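 active = mean ATP rescue above about 67%, or every replicate alone reaching that limit, limit read from the data, passing the limit was not always enough; inconclusive = no clear call, values can overlap the other calls; inactive = mean under the limit and some replicate under it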;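 note: myotubes were challenged with 10 µM simvastatin during compound exposure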
CAL PDZ FP-1: CAL PDZ peptide-binding inhibitors, primary screen, biochemical, fluorescence polarization, Cer-tagged CAL PDZ, HTS; 330,000 tested, 0.02% active; Golgi-associated PDZ and coiled-coil motif-containing protein (Homo sapiens), Q9HD26; purified CAL PDZ, TMR-peptide fluorescence polarization, 1 h; AID 504414, 2011; inhibition, % at 20 µM;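 active = highest replicate inhibition of at least 40%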;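 note: plate controls were DMSO neutral control wells for no effect and unlabeled competitor peptide control wells for full effect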
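System: tagged CAL PDZ domain. Schedule: 1 h room-temperature incubation prior to read. Signal: fluorescence polarization (mP). Measure: percent inhibition from loss of millipolarization.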
dFosB act: activators of delta FosB homodimer, primary screen, biochemical, fluorescence polarization, TAMRA-CDK5 oligo, single point. activation, % at 25 µM. purified delta FosB; percent of positive-control signal above neutral wells. 340,000 tested, 0.99% active;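 active = mean activation above about 17%, with every replicate also reaching it, limit read from the data, passing the limit was not always enough; inconclusive = only one of the two conditions met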
Target sequence (P13346 whole entry, looked up): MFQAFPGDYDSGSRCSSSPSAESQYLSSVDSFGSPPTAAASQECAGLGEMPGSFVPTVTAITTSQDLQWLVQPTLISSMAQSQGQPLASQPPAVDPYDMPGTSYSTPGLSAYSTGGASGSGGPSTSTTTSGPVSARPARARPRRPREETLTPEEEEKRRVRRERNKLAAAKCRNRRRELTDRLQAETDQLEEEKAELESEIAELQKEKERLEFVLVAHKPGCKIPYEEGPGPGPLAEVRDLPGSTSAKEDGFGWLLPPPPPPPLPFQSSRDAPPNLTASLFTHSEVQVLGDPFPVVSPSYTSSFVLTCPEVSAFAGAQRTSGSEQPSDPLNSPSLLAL
CAL PDZ FP-2: untagged CAL PDZ binding inhibitors, primary screen, biochemical, fluorescence polarization, HTS; Golgi-associated PDZ and coiled-coil motif-containing protein (Homo sapiens), Q9HD26; purified CAL PDZ, TMR-peptide fluorescence polarization, 1 h; inhibition, % at 24.9 µM; 300,000 tested, 0.92% active; AID 602252, 2012;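 active = mean inhibition of at least 30% with at least half of replicates also reaching 30%; inconclusive = no clear call, values can overlap the other calls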;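 note: 0% = DMSO neutral control and 100% = excess unlabeled competitor peptide PRC23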
CDK5 p35 inh: inhibitors of human CDK5/p35 kinase, primary screen, biochemical, single concentration; inhibition, % at 10 µM; 330,000 tested, 0.01% active; Cyclin-dependent kinase 5 (Homo sapiens) + Cyclin-dependent kinase 5 activator 1 (Homo …; AID 488839, 2010; Recombinant CDK5/p35, ADP-Glo luminescence, 60 min;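 active = highest replicate inhibition of at least 50% and at least 75% of replicates reaching 50%; inconclusive = only one of the two criteria met; inactive = both criteria failed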;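 note: plate controls were DMSO neutral control for no effect and GW8510 at 10 µM for full effect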
S100A4 MyoIIA: inhibitors of S100A4-myosin IIA peptide binding, primary screen, biochemical, fluorescence polarization, TAMRA-MyoIIA peptide. inhibition, % at 10.7 µM. AID 652163, 2013. Protein S100-A4 (Homo sapiens), P26447. 360,000 tested, 0.14% active;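 active = mean inhibition of at least 70% across replicates, with every replicate also reaching that level; inconclusive = mean inhibition reaches 70% but some replicates fall short; inactive = mean inhibition below 70%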
Target sequence (P26447 whole entry, looked up): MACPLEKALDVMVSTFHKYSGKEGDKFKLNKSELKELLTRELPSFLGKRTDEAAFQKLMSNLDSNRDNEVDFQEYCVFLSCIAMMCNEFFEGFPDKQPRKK
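Material: human S100A4 monomer with TAMRA-labelled myosin IIA peptide; buffer or medium: HEPES pH 7.2 with CaCl2, KCl, NaCl, DTT, Triton; compound dosing: one concentration per compound; schedule: 5 min incubation before reading; benchmarks: neutral control DMSO, positive control TFP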
The depositor's hits bear a star; u = inconclusive; x = not tested or not shown. Sampled rows, rich in hits. Any-hit rate of the full collection: about 2%.

SMILES	Statin myotox sup	CAL PDZ FP-1	dFosB act	CAL PDZ FP-2	CDK5 p35 inh	S100A4 MyoIIA
O=C(Nc1cccnc1Cl)c1cc(-c2ccc(Cl)cc2)on1	-3	-1	-2	-1	1	-3
CN(C)C(CNC(=O)CCc1nc2cc(Cl)ccc2n(Cc2ccccc2)c1=O)c1ccccc1 (stereo unspecified)	30	-4	u	-2	-5	190*
O=C(CSc1nccn1-c1ncc(C(F)(F)F)cc1Cl)c1ccc(Cl)cc1	95*	0	-3	-3	0	x
Cc1cc(C)n2nc(SCC(=O)N(C(C)C)C(C)C)nc2n1	u	-1	1	2	1	x
O=C(/C=C/c1ccccc1Cl)N(Cc1ccc(Cl)cc1)C1CCS(=O)(=O)C1 (stereo unspecified)	x	-1	-26	71*	-2	x
CCC(=O)Nc1ccc(N2CCOCC2)c(S(=O)(=O)Nc2ccc(Cl)cc2)c1	8	-1	-17	-3	0	3
Cc1ccc2sc(N(CCCN(C)C)C(=O)c3ccc(S(=O)(=O)N(C)C)cc3)nc2c1C	x	-2	-9	5	0	-3
O=c1[nH]c2ccc(NC(=S)Nc3ccc(Cl)cc3)cc2[nH]1	41	-1	-3	-2	0	x
CCN(CC)CCC(=O)Nc1cccc2c1C(=O)c1ccccc1C2=O	25	-1	35*	x	-1	0
COCC(=O)N1CC2(CCN(Cc3ccccc3Cl)CC2)c2c([nH]c3cc(OC)ccc23)[C@H]1CO	x	x	x	x	x	85*
Cc1cc2ncn(/N=C/c3ccc(-c4ccccc4)o3)c2cc1C	146*	-1	1	-2	-1	-3
CC1(C)CC(=O)C(C=NCCN2CCN(CC(=O)Nc3ccc(F)cc3)CC2)=C(O)C1	x	-1	-7	-2	-1	-5
O=C(NCCCN1CCOCC1)c1cccc(S(=O)(=O)Nc2cc(Cl)ccc2Cl)c1	x	-1	2	38*	-3	-5
Cc1ccc(OCC(=O)NNC(=O)c2ccc(F)c(S(=O)(=O)N3CCOCC3)c2)cc1C	7	x	x	x	x	-9
Clc1ccc(CSc2cnnc3ccccc23)cc1Cl	-8	0	-1	1	0	2
COc1cc(OC)cc(-c2c(C#Cc3ccsc3)c3cc(-c4ccc5cc[nH]c5c4)ccc3n2C)c1	-36	1	0	-1	3	-4
COC(=O)c1scc(C)c1NC(=O)C1CCCCC1	83*	-1	-5	2	1	x
COc1ccc(C2C(Oc3ccccc3)C(=O)N2c2ccc(C)c(C)c2)cc1OC (stereo unspecified)	56	-3	-9	3	0	x
COc1ccc(C)cc1Nc1nc(N)c2cc(OC)c(OC)cc2n1	-15	0	48*	-3	-1	x
CC(=O)Nc1c(O)nc(SCc2ccc(Cl)cc2)[nH]c1=O	x	-2	4	-2	-1	x
C[C@H]1CN([C@@H](C)CO)C(=O)Cc2cc(NC(=O)C3CCCCC3)ccc2O[C@@H]1CN(C)Cc1ccc(-c2ccccc2)cc1	23	x	x	x	x	4
Cc1ccc(C(=O)n2nc(-c3ccco3)nc2N)cc1	81*	-2	3	-2	0	x
O=C(OCCOc1ccccc1F)c1cccc(S(=O)(=O)N2CCOCC2)c1	10	-1	-2	18	-10	-3
CCOC(=O)C1CCCN(C(=O)c2ccc3c(=O)n(Cc4ccccc4OC)c(=S)[nH]c3c2)C1 (stereo unspecified)	17	-1	-18	32*	-1	3
Cc1cccn2c(=O)c3cc(C#N)c(=N)n(CCN4CCOCC4)c3nc12	104*	-1	-1	1	1	x
SMILES	Statin myotox sup	CAL PDZ FP-1	dFosB act	CAL PDZ FP-2	CDK5 p35 inh	S100A4 MyoIIA
Cc1cc(NC(=O)c2ccc(C#N)cc2)n(-c2ccccn2)n1	x	0	-9	78*	-1	-18
O=C(c1ccco1)N1N=C(c2cccs2)CC1c1ccccc1O (stereo unspecified)	x	-1	27*	-2	2	-3
O=C(c1ccc([N+](=O)[O-])o1)N1CCN(c2nc3c(Cl)cccc3s2)CC1	u	-2	-8	-2	1	-4
O=C1c2ccccc2C(=O)N1CCC1=CCCCC1	122*	-1	0	-2	-1	x
Cc1ccc(NC(=O)C(=O)N2CCCC2)cc1Cl	x	0	1	0	-2	-4
CC(SCc1cn2cc(Cl)ccc2n1)C(=O)O (stereo unspecified)	108*	-1	-10	-6	2	x
O=C(CN1CCN(C(=O)c2ccco2)CC1)Nc1ccc(F)cc1F	-10	0	7	89*	0	-3
CNc1c(NS(=O)(=O)c2ccc(F)c(Cl)c2)c(=O)oc2ccccc12	-4	-2	-5	-5	-1	6
Cc1ccccc1C1c2[nH]c3ccccc3c2C[C@H]2C(=O)N(C3CCN(Cc4ccccc4)CC3)CC(=O)N12 (stereo partly specified)	-4	0	76*	-6	2	u
Cc1ccc(S(=O)(=O)n2nc(OC(=O)C3CCCCC3)cc2N)cc1	-4	-1	10	4	-1	x
CC(=O)c1cccc(N=C2NC(=O)CS2)c1	-12	-1	-2	-1	2	x
O=C(O)CCCCCCCCc1cn(Cc2ccc(C(=O)c3ccccc3)cc2)nn1	x	-1	-3	-4	-1	16
COc1cc(CC(=O)Nc2ccc(N3CCOCC3)cc2)cc(OC)c1OC	x	x	4	-7	-7	6
Cc1cc(C)c(NC(=O)Nc2ccccc2)c(Cl)c1	x	-3	-4	-1	1	x

Screening data from PubChem.
